Data as given in ChEMBL document CHEMBL1122777, “Effect of tellurium position on the myocardial uptake of radioiodinated 18-iodotellura-17-octadecenoic acid analogues” (1984).

How the values were obtained:
Rattus norvegicus [1] = experiment: Heart uptake after 5 min was determined in female Fischer rats after [125I]-labeled compound complexed with bovine serum albumin was injected intravenously; format: functional
How it was run: (§1)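 Female Fischer 344 rats (fed ad libitum) under ether anaesthesia received the ¹²⁵I fatty acid in a lateral tail vein. Dose was ~3.8–4.8 μCi per rat (sp act ~125–240 mCi/mmol), given in 0.5 mL 6% bovine albumin (final ethanol 10%) after filtration. Four rats per time point were used. Tissue radioactivity is % injected dose/g, mean with range, calculated against standards of the injected solution.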

[2] = Ratio of heart to kidneys uptake after 5 min was determined in female Fischer rats after [125I]-labeled compound complexed with bovine serum albumin was injected intravenously; format: functional, Heart/Kidney
How it was run: (§2)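 Female Fischer 344 rats (food and water ad libitum) given the 125I-labelled fatty acid in 6% bovine albumin with 10% final ethanol, filtered, 0.5 mL into a lateral tail vein under ether anaesthesia. Four rats per time point. Tissue activity expressed as % injected dose/g against assayed injectate standards. Mean heart/tissue ratios were calculated from mean %ID/g values.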

[3] = Ratio of heart to blood uptake after 120 min was determined in female Fischer rats after [125I]-labeled compound complexed with bovine serum albumin was injected intravenously; format: functional; how it was run: as §2
[4] = Ratio of heart to liver uptake after 120 min was determined in female Fischer rats after [125I]-labeled compound complexed with bovine serum albumin was injected intravenously; format: functional; how it was run: as §2
[5] = Ratio of heart to lungs uptake after 60 min was determined in female Fischer rats after [125I]-labeled compound complexed with bovine serum albumin was injected intravenously; format: functional; how it was run: as §2
Rattus norvegicus [6] = experiment: Heart uptake after 30 min was determined in female Fischer rats after [125I]-labeled compound complexed with bovine serum albumin was injected intravenously; format: functional; how it was run: as §1
[7] = Ratio of heart to blood uptake after 5 min was determined in female Fischer rats after [125I]-labeled compound complexed with bovine serum albumin was injected intravenously; format: functional; how it was run: as §2
[8] = Ratio of heart to blood uptake after 240 min was determined in female Fischer rats after [125I]-labeled compound complexed with bovine serum albumin was injected intravenously; format: functional; how it was run: as §2
[9] = Ratio of heart to kidneys uptake after 120 min was determined in female Fischer rats after [125I]-labeled compound complexed with bovine serum albumin was injected intravenously; format: functional, Heart/Kidney; how it was run: as §2
[10] = Ratio of heart to liver uptake after 240 min was determined in female Fischer rats after [125I]-labeled compound complexed with bovine serum albumin was injected intravenously; format: functional; how it was run: as §2
Rattus norvegicus [11] = experiment: Heart uptake after 240 min was determined in female Fischer rats after [125I]-labeled compound complexed with bovine serum albumin was injected intravenously; format: functional; how it was run: as §1
[12] = Ratio of heart to liver uptake after 5 min was determined in female Fischer rats after [125I]-labeled compound complexed with bovine serum albumin was injected intravenously; format: functional; how it was run: as §2
Rattus norvegicus [13] = experiment: Heart uptake after 120 min was determined in female Fischer rats after [125I]-labeled compound complexed with bovine serum albumin was injected intravenously; format: functional; how it was run: as §1
[14] = Ratio of heart to liver uptake after 30 min was determined in female Fischer rats after [125I]-labeled compound complexed with bovine serum albumin was injected intravenously; format: functional; how it was run: as §2
[15] = Ratio of heart to lungs uptake after 30 min was determined in female Fischer rats after [125I]-labeled compound complexed with bovine serum albumin was injected intravenously; format: functional; how it was run: as §2
[16] = Ratio of heart to blood uptake after 30 min was determined in female Fischer rats after [125I]-labeled compound complexed with bovine serum albumin was injected intravenously; format: functional; how it was run: as §2
[17] = Ratio of heart to lungs uptake after 120 min was determined in female Fischer rats after [125I]-labeled compound complexed with bovine serum albumin was injected intravenously; format: functional; how it was run: as §2
[18] = Ratio of heart to blood uptake after 60 min was determined in female Fischer rats after [125I]-labeled compound complexed with bovine serum albumin was injected intravenously; format: functional; how it was run: as §2
[19] = Ratio of heart to lungs uptake after 5 min was determined in female Fischer rats after [125I]-labeled compound complexed with bovine serum albumin was injected intravenously; format: functional; how it was run: as §2
[20] = Ratio of heart to lungs uptake after 240 min was determined in female Fischer rats after [125I]-labeled compound complexed with bovine serum albumin was injected intravenously; format: functional; how it was run: as §2
Rattus norvegicus [21] = experiment: Heart uptake after 60 min was determined in female Fischer rats after [125I]-labeled compound complexed with bovine serum albumin was injected intravenously; format: functional; how it was run: as §1
[22] = Ratio of heart to kidneys uptake after 60 min was determined in female Fischer rats after [125I]-labeled compound complexed with bovine serum albumin was injected intravenously; format: functional, Heart/Kidney; how it was run: as §2
[23] = Ratio of heart to kidneys uptake after 240 min was determined in female Fischer rats after [125I]-labeled compound complexed with bovine serum albumin was injected intravenously; format: functional, Heart/Kidney; how it was run: as §2
[24] = Ratio of heart to kidneys uptake after 30 min was determined in female Fischer rats after [125I]-labeled compound complexed with bovine serum albumin was injected intravenously; format: functional, Heart/Kidney; how it was run: as §2
[25] = Ratio of heart to liver uptake after 60 min was determined in female Fischer rats after [125I]-labeled compound complexed with bovine serum albumin was injected intravenously; format: functional; how it was run: as §2
Rattus norvegicus [26] = experiment: Heart uptake after 4 hr was determined in female Fischer rats after [125I]-labeled compound complexed with bovine serum albumin was injected intravenously; format: functional; how it was run: as §1
Rattus norvegicus [27] = experiment: Liver uptake after 5 min was determined in female Fischer rats after [125I]-labeled compound complexed with bovine serum albumin was injected intravenously; format: functional; how it was run: as §1
Rattus norvegicus [28] = experiment: Blood uptake after 4 hr was determined in female Fischer rats after [125I]-labeled compound complexed with bovine serum albumin was injected intravenously; format: functional; how it was run: as §1
Rattus norvegicus [29] = experiment: Uptake in lungs after 5 min was determined in female Fischer rats after [125I]-labeled compound complexed with bovine serum albumin was injected intravenously; format: functional
How it was run: (§3)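 Female Fischer 344 rats with free access to food and water. The 125I-labelled fatty acid (~3.8–4.8 μCi; sp act. ~125–240 mCi/mmol) was complexed with 6% bovine serum albumin (10% final ethanol), filtered, and 0.5 mL was injected via a lateral tail vein under ether anaesthesia. Four rats per time point. Values are mean % injected dose/g, calculated against injectate standards. Thyroid weight was taken as 7.5 mg/100 g body weight.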

Rattus norvegicus [30] = experiment: Thyroid uptake after 5 min was determined in female Fischer rats after [125I]-labeled compound complexed with bovine serum albumin was injected intravenously; format: functional; how it was run: as §3
Rattus norvegicus [31] = experiment: Uptake in lungs after 30 min was determined in female Fischer rats after [125I]-labeled compound complexed with bovine serum albumin was injected intravenously; format: functional; how it was run: as §3
Rattus norvegicus [32] = experiment: Heart uptake after 1d was determined in female Fischer rats after [125I]-labeled compound complexed with bovine serum albumin was injected intravenously; format: functional; how it was run: as §1
Rattus norvegicus [33] = experiment: Liver uptake after 60 min was determined in female Fischer rats after [125I]-labeled compound complexed with bovine serum albumin was injected intravenously; format: functional; how it was run: as §1
Rattus norvegicus [34] = experiment: Blood uptake after 60 min was determined in female Fischer rats after [125I]-labeled compound complexed with bovine serum albumin was injected intravenously; format: functional; how it was run: as §1
Rattus norvegicus [35] = experiment: Liver uptake after 1d was determined in female Fischer rats after [125I]-labeled compound complexed with bovine serum albumin was injected intravenously; format: functional; how it was run: as §1
Rattus norvegicus [36] = experiment: Uptake in lungs after 60 min was determined in female Fischer rats after [125I]-labeled compound complexed with bovine serum albumin was injected intravenously; format: functional; how it was run: as §3
Rattus norvegicus [37] = experiment: Liver uptake after 30 min was determined in female Fischer rats after [125I]-labeled compound complexed with bovine serum albumin was injected intravenously; format: functional; how it was run: as §1
Rattus norvegicus [38] = experiment: Liver uptake after 4 hr was determined in female Fischer rats after [125I]-labeled compound complexed with bovine serum albumin was injected intravenously; format: functional; how it was run: as §1
Rattus norvegicus [39] = experiment: Blood uptake after 30 min was determined in female Fischer rats after [125I]-labeled compound complexed with bovine serum albumin was injected intravenously; format: functional; how it was run: as §1
Rattus norvegicus [40] = experiment: Uptake in lungs after 4 hr was determined in female Fischer rats after [125I]-labeled compound complexed with bovine serum albumin was injected intravenously; format: functional; how it was run: as §3
Rattus norvegicus [41] = experiment: Kidney uptake after 5 min was determined in female Fischer rats after [125I]-labeled compound complexed with bovine serum albumin was injected intravenously; format: functional; how it was run: as §1
Rattus norvegicus [42] = experiment: Uptake in lungs after 1 day was determined in female Fischer rats after [125I]-labeled compound complexed with bovine serum albumin was injected intravenously; format: functional; how it was run: as §3
Rattus norvegicus [43] = experiment: Blood uptake after 5 min was determined in female Fischer rats after [125I]-labeled compound complexed with bovine serum albumin was injected intravenously; format: functional; how it was run: as §1
Rattus norvegicus [44] = experiment: Blood uptake after 1d was determined in female Fischer rats after [125I]-labeled compound complexed with bovine serum albumin was injected intravenously; format: functional; how it was run: as §1

## O=C(O)CCCCC[Te]CCCCCCCCC/C=C/I
Rattus norvegicus [1]
  Injected dose/g: 3.47%
[2]
  Ratio: 3.3
[3]
  Ratio: 12
[4]
  Ratio: 0.59
[5]
  Ratio: 2.9
Rattus norvegicus [6]
  Injected dose/g: 2.78%
[7]
  Ratio: 13
[8]
  Ratio: 8
[9]
  Ratio: 3.3
[10]
  Ratio: 0.54
Rattus norvegicus [11]
  Injected dose/g: 2.37%
[12]
  Ratio: 0.56
Rattus norvegicus [13]
  Injected dose/g: 2.86%
[14]
  Ratio: 0.49
[15]
  Ratio: 2.9
[16]
  Ratio: 13
[17]
  Ratio: 2.9
[18]
  Ratio: 13
[19]
  Ratio: 2.7
[20]
  Ratio: 2.8
Rattus norvegicus [21]
  Injected dose/g: 2.96%
[22]
  Ratio: 3.1
[23]
  Ratio: 3.1
[24]
  Ratio: 3.1
[25]
  Ratio: 0.55

## O=C(O)CCCCCCCCCCC[Te]CCC/C=C/I
Rattus norvegicus [1]
  Injected dose/g: 1.46%
[2]
  Ratio: 1.5
[3]
  Ratio: 1.5
[4]
  Ratio: 0.42
[5]
  Ratio: 1.6
Rattus norvegicus [6]
  Injected dose/g: 1.52%
[7]
  Ratio: 8
[8]
  Ratio: 1.2
[9]
  Ratio: 1.1
[10]
  Ratio: 0.39
Rattus norvegicus [11]
  Injected dose/g: 0.76%
[12]
  Ratio: 0.17
Rattus norvegicus [13]
  Injected dose/g: 1.03%
[14]
  Ratio: 0.29
[15]
  Ratio: 1.7
[16]
  Ratio: 2.5
[17]
  Ratio: 1.3
[18]
  Ratio: 2.6
[19]
  Ratio: 1.6
[20]
  Ratio: 1.1
Rattus norvegicus [21]
  Injected dose/g: 1.81%
[22]
  Ratio: 1.6
[23]
  Ratio: 1.9
[24]
  Ratio: 1.5
[25]
  Ratio: 0.41

## O=C(O)CCC[Te]CCCCCCCCCCC/C=C/I
Rattus norvegicus [1]
  Injected dose/g: 3.99%
[2]
  Ratio: 3.9
[3]
  Ratio: 20
Rattus norvegicus [26]
  Injected dose/g: 3.57%
[4]
  Ratio: 0.74
[5]
  Ratio: 3.7
Rattus norvegicus [27]
  Injected dose/g: 6.56%
Rattus norvegicus [6]
  Injected dose/g: 4.64%
[7]
  Ratio: 37
Rattus norvegicus [28]
  Injected dose/g: 0.19%
Rattus norvegicus [29]
  Injected dose/g: 1.47%
Rattus norvegicus [30]
  Injected dose/g: 6.03%
[8]
  Ratio: 18
[9]
  Ratio: 4
Rattus norvegicus [31]
  Injected dose/g: 1.54%
Rattus norvegicus [32]
  Injected dose/g: 3.96%
Rattus norvegicus [33]
  Injected dose/g: 7.33%
[10]
  Ratio: 0.75
[12]
  Ratio: 0.6
Rattus norvegicus [34]
  Injected dose/g: 0.19%
Rattus norvegicus [35]
  Injected dose/g: 3.64%
[14]
  Ratio: 0.84
[15]
  Ratio: 3
Rattus norvegicus [36]
  Injected dose/g: 1.16%
Rattus norvegicus [37]
  Injected dose/g: 5.53%
[16]
  Ratio: 30
Rattus norvegicus [38]
  Injected dose/g: 4.76%
[17]
  Ratio: 3.6
[18]
  Ratio: 23
[19]
  Ratio: 2.7
Rattus norvegicus [39]
  Injected dose/g: 0.16%
[20]
  Ratio: 3.9
Rattus norvegicus [21]
  Injected dose/g: 4.33%
[22]
  Ratio: 3.7
[23]
  Ratio: 4.3
[24]
  Ratio: 4.6
[25]
  Ratio: 0.59
Rattus norvegicus [40]
  Injected dose/g: 0.92%
Rattus norvegicus [41]
  Injected dose/g: 1.02%
Rattus norvegicus [42]
  Injected dose/g: 0.71%
Rattus norvegicus [43]
  Injected dose/g: 0.11%
Rattus norvegicus [44]
  Injected dose/g: 0.18%
